Experimental data as given in ChEMBL document CHEMBL4196164, “Tariquidar-Related Chalcones and Ketones as ABCG2 Modulators” (ACS Med Chem Lett, 2018).

Tests used:
[1] = Stability of the compound in DMEM measured over 24 hrs by HPLC analysis; type: physicochemical
Summary of the method: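 Compounds incubated in assay medium (DMEM with 10% fetal calf serum) at 37 °C; aliquots analysed by HPLC over 24 h for cleavage or degradation products.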

[2] = Cytotoxicity against human MCF7/Topo cells at 0.1 to 10 uM measured up to 120 hrs by crystal violet staining based assay; type: cell-based
Summary of the method: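 Kinetic chemosensitivity assay on proliferating ABCG2-overexpressing MCF-7/Topo cells under long-term exposure at 100 nM, 1, 3 and 10 μM; 100 nM vinblastine as positive control, DMSO vehicle as negative control; growth curves followed over time.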

[3] = target: T1, Broad substrate specificity ATP-binding cassette transporter ABCG2 (Homo sapiens, UniProt Q9UNQ0); test: Inhibition of ABCG2 in human MCF7/Topo cells after 2 hrs by Hoechst 33342 staining based fluorescence assay; type: cell-based
T1 sequence (Q9UNQ0 whole entry): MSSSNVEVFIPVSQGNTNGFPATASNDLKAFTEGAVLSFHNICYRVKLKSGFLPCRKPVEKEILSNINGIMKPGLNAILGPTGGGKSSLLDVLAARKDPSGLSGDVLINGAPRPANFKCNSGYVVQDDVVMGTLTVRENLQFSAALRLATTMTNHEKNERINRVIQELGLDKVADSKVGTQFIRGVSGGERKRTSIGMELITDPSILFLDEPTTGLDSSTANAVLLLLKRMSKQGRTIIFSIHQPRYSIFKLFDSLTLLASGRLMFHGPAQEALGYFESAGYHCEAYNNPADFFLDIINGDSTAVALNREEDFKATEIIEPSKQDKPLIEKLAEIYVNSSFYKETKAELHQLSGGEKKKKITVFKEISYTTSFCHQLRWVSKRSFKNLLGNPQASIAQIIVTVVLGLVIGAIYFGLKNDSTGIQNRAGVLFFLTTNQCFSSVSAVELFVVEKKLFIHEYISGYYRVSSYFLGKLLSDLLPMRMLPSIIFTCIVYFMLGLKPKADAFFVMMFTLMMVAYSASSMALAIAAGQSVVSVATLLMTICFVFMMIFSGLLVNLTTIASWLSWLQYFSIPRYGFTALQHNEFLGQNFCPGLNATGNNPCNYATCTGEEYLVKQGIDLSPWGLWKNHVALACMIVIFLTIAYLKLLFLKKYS
Summary of the method: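 ABCG2-overexpressing MCF-7/Topo cells, Hoechst 33342 accumulation in microplate format; inhibition expressed relative to 10 μM FTC (100%). Relative IC50 taken as the midpoint between lower and upper plateaus of each compound's own concentration–response curve, from four-parameter fit; mean ± SEM of three independent experiments in triplicate.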

ABCB1 = ABCB1 (Homo sapiens, UniProt P08183); test: Inhibition of ABCB1 in human KBV1 cells at 10 uM measured after 10 mins by calcein-AM dye based fluorescence assay relative to 10 uM tariquidar; type: cell-based; details: probe calcein-AM
Sequence of ABCB1 (P08183 whole entry): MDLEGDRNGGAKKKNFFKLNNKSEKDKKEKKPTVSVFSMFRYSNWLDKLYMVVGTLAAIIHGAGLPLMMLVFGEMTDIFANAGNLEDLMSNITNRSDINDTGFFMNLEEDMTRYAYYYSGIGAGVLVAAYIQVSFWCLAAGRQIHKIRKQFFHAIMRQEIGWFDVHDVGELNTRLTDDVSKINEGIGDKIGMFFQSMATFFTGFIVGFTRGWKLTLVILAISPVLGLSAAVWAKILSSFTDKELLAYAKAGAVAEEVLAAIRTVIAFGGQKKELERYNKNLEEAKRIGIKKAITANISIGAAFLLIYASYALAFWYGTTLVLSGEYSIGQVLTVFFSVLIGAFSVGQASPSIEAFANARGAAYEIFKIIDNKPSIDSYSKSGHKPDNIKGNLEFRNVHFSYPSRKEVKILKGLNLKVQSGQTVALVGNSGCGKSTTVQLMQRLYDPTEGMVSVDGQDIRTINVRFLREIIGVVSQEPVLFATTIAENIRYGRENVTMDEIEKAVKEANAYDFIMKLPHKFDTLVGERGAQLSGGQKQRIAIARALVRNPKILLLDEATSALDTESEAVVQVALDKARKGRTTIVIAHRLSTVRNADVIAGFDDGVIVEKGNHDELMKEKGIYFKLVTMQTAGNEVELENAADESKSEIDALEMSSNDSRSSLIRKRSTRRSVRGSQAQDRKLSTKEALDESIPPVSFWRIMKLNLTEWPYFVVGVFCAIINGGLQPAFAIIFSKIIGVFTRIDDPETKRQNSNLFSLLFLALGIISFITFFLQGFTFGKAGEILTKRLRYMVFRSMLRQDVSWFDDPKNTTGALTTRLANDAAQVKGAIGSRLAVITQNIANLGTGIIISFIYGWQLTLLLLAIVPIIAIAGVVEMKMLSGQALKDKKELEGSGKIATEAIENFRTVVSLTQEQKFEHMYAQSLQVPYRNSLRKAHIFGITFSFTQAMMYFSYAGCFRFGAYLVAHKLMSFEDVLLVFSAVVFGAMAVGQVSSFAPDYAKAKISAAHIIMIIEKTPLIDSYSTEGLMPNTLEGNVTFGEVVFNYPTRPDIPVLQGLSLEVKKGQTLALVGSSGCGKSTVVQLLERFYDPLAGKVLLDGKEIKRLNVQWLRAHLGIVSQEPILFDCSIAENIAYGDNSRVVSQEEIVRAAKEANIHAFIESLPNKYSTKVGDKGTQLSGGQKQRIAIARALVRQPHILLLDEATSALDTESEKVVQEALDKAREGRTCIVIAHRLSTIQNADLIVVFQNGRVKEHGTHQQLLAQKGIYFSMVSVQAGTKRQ

ABCG2 = target: T2, ABCG2 (Homo sapiens, UniProt Q9UNQ0); test: Inhibition of ABCG2 in human MCF7/Topo cells at 100 uM after 2 hrs by Hoechst 33342 staining based fluorescence assay relative to 10 uM FTC; type: cell-based; details: probe Hoechst 33342, read-out: Imax
T2 sequence (Q9UNQ0 whole entry): T1 sequence (Q9UNQ0 whole entry)
Summary of the method: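 Hoechst 33342 microplate assay in ABCG2-overexpressing MCF-7/Topo cells; maximal inhibitory effect taken as inhibition at the highest concentration (100 μM) of compound, expressed relative to the inhibition from 10 μM FTC set as 100%.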

ABCC1 = ABCC1 (Homo sapiens, UniProt P33527); test: Inhibition of human ABCC1 expressed in MDCK2 cells at 10 uM after 60 mins by calcein-AM dye based fluorescence assay relative to 30 uM reversan; type: cell-based; details: MDCK2 cells that express human ABCC1, probe calcein-AM
Sequence of ABCC1 (P33527 whole entry): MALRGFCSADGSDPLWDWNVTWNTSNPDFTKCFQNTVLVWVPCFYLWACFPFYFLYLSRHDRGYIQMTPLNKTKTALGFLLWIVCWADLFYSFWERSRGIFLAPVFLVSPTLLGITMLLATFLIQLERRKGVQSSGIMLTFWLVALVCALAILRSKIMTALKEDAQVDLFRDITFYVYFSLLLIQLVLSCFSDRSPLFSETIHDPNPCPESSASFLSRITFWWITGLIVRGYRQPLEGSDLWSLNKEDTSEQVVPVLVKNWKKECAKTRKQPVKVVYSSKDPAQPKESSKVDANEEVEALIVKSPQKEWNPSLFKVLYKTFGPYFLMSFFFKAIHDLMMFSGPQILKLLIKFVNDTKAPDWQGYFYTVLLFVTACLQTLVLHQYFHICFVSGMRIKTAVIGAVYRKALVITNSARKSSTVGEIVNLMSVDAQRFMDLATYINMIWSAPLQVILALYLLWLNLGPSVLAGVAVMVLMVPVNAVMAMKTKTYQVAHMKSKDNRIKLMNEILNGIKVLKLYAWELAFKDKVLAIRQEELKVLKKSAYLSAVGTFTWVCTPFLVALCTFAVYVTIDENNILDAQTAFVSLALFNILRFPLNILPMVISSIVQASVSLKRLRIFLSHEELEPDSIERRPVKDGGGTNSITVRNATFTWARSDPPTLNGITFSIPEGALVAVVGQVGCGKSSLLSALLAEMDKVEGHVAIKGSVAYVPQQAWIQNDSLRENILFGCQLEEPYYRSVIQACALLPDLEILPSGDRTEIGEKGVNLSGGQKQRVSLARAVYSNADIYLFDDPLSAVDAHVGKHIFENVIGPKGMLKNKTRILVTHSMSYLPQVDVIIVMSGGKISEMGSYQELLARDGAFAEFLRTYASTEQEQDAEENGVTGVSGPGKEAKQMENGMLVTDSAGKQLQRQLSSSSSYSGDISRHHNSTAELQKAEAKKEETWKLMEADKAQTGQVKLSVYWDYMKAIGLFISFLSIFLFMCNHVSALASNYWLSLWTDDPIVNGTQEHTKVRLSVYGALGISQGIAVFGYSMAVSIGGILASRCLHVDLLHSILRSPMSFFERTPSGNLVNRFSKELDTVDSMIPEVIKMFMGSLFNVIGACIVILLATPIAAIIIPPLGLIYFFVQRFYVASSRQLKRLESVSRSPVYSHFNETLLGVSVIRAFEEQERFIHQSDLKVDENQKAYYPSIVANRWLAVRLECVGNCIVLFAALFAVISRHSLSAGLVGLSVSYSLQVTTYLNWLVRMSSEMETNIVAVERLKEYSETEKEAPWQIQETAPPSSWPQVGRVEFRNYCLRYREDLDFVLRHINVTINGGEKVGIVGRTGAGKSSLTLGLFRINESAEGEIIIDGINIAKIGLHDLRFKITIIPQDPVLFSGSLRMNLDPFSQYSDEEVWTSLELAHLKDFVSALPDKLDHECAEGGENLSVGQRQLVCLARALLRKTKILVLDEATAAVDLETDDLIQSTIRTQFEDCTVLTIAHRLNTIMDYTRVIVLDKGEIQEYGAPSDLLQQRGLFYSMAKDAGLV

[4] = target: T1, Broad substrate specificity ATP-binding cassette transporter ABCG2; test: Inhibition of ABCG2 (unknown origin) expressed in MDCK2 cells incubated for 30 mins measured at 60 secs interval for 120 mins by Hoechst 33342 staining based fluorescence assay; type: cell-based
[5] = target: T1, Broad substrate specificity ATP-binding cassette transporter ABCG2; test: Inhibition of ABCG2 (unknown origin) expressed in HEK293 cells assessed as reduction in mitoxantrone efflux measured after 30 mins by fluorescence assay; type: cell-based

COCCOCCOCCOc1cc2c(cc1OC)CCN(CC(=O)c1ccc(C)c(NC(=O)c3ccc4ccccc4n3)c1)C2
Stability [1]: Stable
Activity [2]: Non-Toxic
IC50 [3]: 6.65 µM
inhibition at 10 min, 10 µM (ABCB1): < 25%
Emax at 2 h, 100 µM (ABCG2): 86%
inhibition at 1 h, 10 µM (ABCC1): < 25%

COCCOCCOCCOc1cc2c(cc1OC)CCN(CC(=O)c1cccc(NC(=O)c3ccc4ccccc4n3)c1)C2
Stability [1]: Stable
IC50 [3]: 1.13 µM
inhibition at 10 min, 10 µM (ABCB1): < 25%
Emax at 2 h, 100 µM (ABCG2): 47%
inhibition at 1 h, 10 µM (ABCC1): < 25%

COCCOCCOCCOc1cc2c(cc1OC)CCN(CCOc1ccc(/C=C/C(=O)c3ccc(C)c(NC(=O)c4ccc5ccccc5n4)c3)cc1)C2
Stability [1]: Stable
IC50 [3]: 2.72 µM
inhibition at 10 min, 10 µM (ABCB1): < 25%
Emax at 2 h, 100 µM (ABCG2): 111%
inhibition at 1 h, 10 µM (ABCC1): < 25%

COc1cc2c(cc1OC)CN(CC(=O)c1ccc(C)c(NC(=O)c3ccc4ccccc4n3)c1)CC2
Stability [1]: Stable
IC50 [3]: 8.76 µM
inhibition at 10 min, 10 µM (ABCB1): < 25%
Emax at 2 h, 100 µM (ABCG2): 77%
inhibition at 1 h, 10 µM (ABCC1): < 25%

COCCOCCOCCOc1cc2c(cc1OC)CCN(CCOc1ccc(/C=C/C(=O)c3cccc(NC(=O)c4ccc5ccccc5n4)c3)cc1)C2
Stability [1]: Stable
IC50 [3]: 2.83 µM
inhibition at 10 min, 10 µM (ABCB1): < 25%
Emax at 2 h, 100 µM (ABCG2): 81%
inhibition at 1 h, 10 µM (ABCC1): < 25%

COc1ccc(/C=C/C(=O)c2ccccc2NC(=O)c2cccs2)cc1OC
IC50 [4]: 0.501 µM

COc1cc2c(cc1OC)CN(CCOc1ccc(/C=C/C(=O)c3ccc(C)c(NC(=O)c4ccc5ccccc5n4)c3)cc1)CC2
Stability [1]: Stable
Activity [2]: Dose-dependent effect
IC50 [3]: 0.88 µM
inhibition at 10 min, 10 µM (ABCB1): < 25%
Emax at 2 h, 100 µM (ABCG2): 86%
inhibition at 1 h, 10 µM (ABCC1): < 25%

COCCOc1cc2c(cc1OC)CCN(CC(=O)c1ccc(C)c(NC(=O)c3ccc4ccccc4n3)c1)C2
Stability [1]: Stable
IC50 [3]: 23.2 µM
inhibition at 10 min, 10 µM (ABCB1): < 25%
Emax at 2 h, 100 µM (ABCG2): 79%
inhibition at 1 h, 10 µM (ABCC1): < 25%

COCCOc1cc2c(cc1OC)CCN(CCOc1ccc(/C=C/C(=O)c3ccc(C)c(NC(=O)c4ccc5ccccc5n4)c3)cc1)C2
Stability [1]: Stable
IC50 [3]: 1.55 µM
inhibition at 10 min, 10 µM (ABCB1): < 25%
Emax at 2 h, 100 µM (ABCG2): 97%
inhibition at 1 h, 10 µM (ABCC1): < 25%

COCCOc1cc2c(cc1OC)CCN(CCOc1ccc(/C=C/C(=O)c3cccc(NC(=O)c4ccc5ccccc5n4)c3)cc1)C2
Stability [1]: Stable
IC50 [3]: 2.13 µM
inhibition at 10 min, 10 µM (ABCB1): < 25%
Emax at 2 h, 100 µM (ABCG2): 72%
inhibition at 1 h, 10 µM (ABCC1): < 25%

COc1cc2c(cc1OC)CN(CC(=O)c1cccc(NC(=O)c3ccc4ccccc4n3)c1)CC2
Stability [1]: Stable
IC50 [3]: 6.73 µM
inhibition at 10 min, 10 µM (ABCB1): < 25%
Emax at 2 h, 100 µM (ABCG2): 77%
inhibition at 1 h, 10 µM (ABCC1): < 25%

COc1cc2c(cc1OC)CN(CCOc1ccc(/C=C/C(=O)c3cccc(NC(=O)c4ccc5ccccc5n4)c3)cc1)CC2
Stability [1]: Stable
IC50 [3]: 4.08 µM
inhibition at 10 min, 10 µM (ABCB1): < 25%
Emax at 2 h, 100 µM (ABCG2): 79%
inhibition at 1 h, 10 µM (ABCC1): < 25%

COCCOc1cc2c(cc1OC)CCN(CC(=O)c1cccc(NC(=O)c3ccc4ccccc4n3)c1)C2
Stability [1]: Stable
IC50 [3]: 14.4 µM
inhibition at 10 min, 10 µM (ABCB1): < 25%
Emax at 2 h, 100 µM (ABCG2): 55%
inhibition at 1 h, 10 µM (ABCC1): < 25%

COc1cc(OC)c(C(=O)/C=C/c2ccc3nccnc3c2)cc1OC
IC50 [5]: 1.4 µM
